Published values collected from several papers.
Lines come from different studies, so protocols differ.
Target: Glycogen synthase kinase-3 alpha (GSK3A, Homo sapiens, UniProt P49840)

SMILES	effect on	action	method	tested at	endpoint	result
Cn1cc(-c2cccc(N3CCc4c(sc5c4CC(C)(C)C5)C3=O)c2CO)cc(Nc2ccncn2)c1=O	enzyme activity	inhibitor		1 µM	inhibition	4%
O=c1[nH]c2ccccc2n1C1CCN(Cc2ccc(-c3[nH]c4cc5ncnc5cc4nc3-c3ccccc3)cc2)CC1	cell-free assay			0.5 µM	remaining signal	100%
COc1ncccc1-c1cnn2ccc(N3CCN(C(=O)OC(C)C)CC3)nc12	binding		competition with immobilised ligand	1 µM	remaining binding	100%
C#Cc1n[nH]c2c(-c3cn([C@@H](C)c4ccccc4)c(=O)[nH]c3=O)cc(F)cc12	enzyme activity	inhibitor		0.1 µM	inhibition	-1.9%
Cn1cc(-c2cc(F)cc(N3CCn4c(cc5c4CCCC5)C3=O)c2CO)cc(Nc2ccc(N3CCN(C4COC4)CC3)cn2)c1=O	enzyme activity	inhibitor		0.1 µM	inhibition	19%
C#Cc1n[nH]c2c(-c3cn([C@@H](C)c4ccccn4)c(=O)[nH]c3=O)cc(F)cc12	enzyme activity	inhibitor		0.1 µM	inhibition	-0.2%
Nc1ncc(-c2nc(N3CCOCC3)nc(N3CCOCC3)n2)c(C(F)F)n1	binding		competition with immobilised ligand	10 µM	remaining binding	91%
Cc1nn(C)cc1-c1nc2c(N3CCN(Cc4ccc(Cl)cc4)CC3)c(Cl)cnc2[nH]1	binding		competition with immobilised ligand	1 µM	remaining binding	100%
Cn1cncc1[C@@](O)(COc1ccc(C#N)cc1-c1ccc(OC(F)(F)F)cc1)c1ccc(C#N)cc1	cell-free assay		competition with immobilised ligand	1 µM	remaining binding	100%
